Assay outcomes deposited in PubChem by several laboratories.
KCC2 mod – KCC2 cotransporter modulators, thallium flux, primary screen, cell-based, HEK293 KCC2, FluoZin-2 fluorescence, MLSMR; Solute carrier family 12 member 5 (Homo sapiens), Q9H2X9; KCC2 cells, thallium flux FluoZin-2 fluorescence; B-score of Tl+ flux slope (higher = more flux/activation; lower = inhibition) at 10 µM; actives 2.2% (n = 190,000);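 active means thallium flux slope and its plate-corrected score both differing from the plate sample mean at a set confidence after two filtering rounds, in either direction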;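 further: slope of fluorescence scaled to starting intensity during 10 to 20 s after thallium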
ABCB6 inh MLPCN – ABCB6 transporter inhibitors, primary screen, K562-ABCB6 cells, flow cytometry, MLPCN library; ATP-binding cassette sub-family B member 6 (Homo sapiens), Q9NP58; K562-ABCB6 porphyrin accumulation, 1 h; hits give low values; fluorescence ratio to DMSO, % at 10 µM; actives 0.19% (n = 360,000);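 active means fluorescence ratio to DMSO below 75%, the collection mean minus 3 SD; inconclusive means too few cells collected in the well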;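 further: signal is porphyrin accumulated inside mitochondria; 100% equals median channel fluorescence of DMSO control wells; lower ratio means ABCB6 inhibition with less porphyrin fluorescence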
pCIP destab – p/CIP-EGFP fusion destabilizers, primary screen, fluorescence, F442A cells. actives 0.01% (n = 290,000). decrease of EGFP signal, % at 10 µM. 16 h. AID 1984, 2009. Q05BA5;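 active means EGFP signal decrease of at least 30% at 10 µM or well 3 SD below plate mean, unless failing retest; inactive means the rest, including hits failing retest or dose response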
V-ATPase pHluor – regulators of yeast V-ATPase proton pumping, primary screen, pHLuorin cytosolic pH fluorescence; S. cerevisiae; response, % at 10 µM; actives 0.37% (n = 350,000); AID 504577, 2011; in the data active means response mostly above about 7.3%, no sharp cut-off; inactive means mostly below about 5.4%; further: actives read high
Dynein cargo inh – inhibitors of GR-EGFP nuclear translocation, primary screen, dynein cargo transport inhibitor project, imaging, high-content, 3617.4 mouse cells; actives 0.47% (n = 220,000); z-score, hits read low; test concentration mostly 20 µM; stimulated with dexamethasone, 1 µM; hits give low values;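 active means plate z-score of nuclear minus cytoplasmic receptor signal below a set negative limit, without overly bright fluorescence or cell loss, cut at about -3.5 in these data, passing the limit was not always enough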;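 further: z-score of nuclear minus cytoplasmic ring GR-EGFP intensity difference per well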
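Buffer or medium: tet-free, stripped-serum medium; Also added: dexamethasone, 1.0 µM final; Technique: high-content fluorescence imaging after fixation; Times: 48 h induction, 1 h compound, 30 min dex at 37 °C; Read-out: per-cell GR-EGFP intensity, nucleus versus surrounding cytoplasmic ring, well-averaged.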
KCC2 secondary – KCC2 modulators in sodium-free buffer, confirmation, cell-based, HEK293 KCC2, thallium flux, secondary assay | shares compounds with KCC2 mod | FluoZin2 fluorescence; hits give high values | normalised thallium flux (F/F0 slope) at 10 µM | actives 15% (n = 3,700) | AID 1713, 2009;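 active means thallium flux slope above the same plate's solvent-only control mean plus 3 SD; inconclusive means the two replicate wells disagree; inactive means no significant difference from solvent-only control wells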
KCC2 bumet counter – thallium flux persisting under bumetanide in KCC2 cells, confirmation, counter-screen for KCC2 modulator project, cell-based, HEK293 KCC2, FluoZin2, secondary assay 3; HEK293-KCC2 + bumetanide/ouabain; hits give high values; shares compounds with KCC2 mod; actives 49% (n = 3,700); AID 1714, 2009; normalized thallium flux at 10 µM;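 active means thallium entry rate above the same plate's blocked-transporter control wells by more than 3 SD; inconclusive means the two repeat wells disagree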;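 further: raw slope of fluorescence over initial fluorescence between 10 and 20 s after thallium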
KCC2 sec2 – KCC2 modulators without ouabain present, confirmation, cell-based, HEK293 KCC2, thallium flux, FluoZin2, secondary assay 2 | actives 23% (n = 3,700) | normalized thallium flux at 10 µM | AID 1715, 2009 | thallium flux FluoZin2 fluorescence; actives lie on both sides; F/F0 rise rate, 10–20 s post-thallium | shares compounds with KCC2 mod;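 active means thallium flux slope more than 3 SD above or below the plate's solvent-only control mean, mostly below; inconclusive means the two repeat wells disagreed; inactive means no significant shift from solvent-only controls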;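 further: raw slope with 0.1% DMSO as baseline and bumetanide as block control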
HEK293 Tl flux – thallium flux modulation in parental HEK cells, confirmation, counter-screen for KCC2 modulator project, cell-based, counterscreen 1 | shares compounds with KCC2 mod | HEK293 parental cells, thallium flux FluoZin2, ouabain; baseline-ratio fluorescence slope, 10–20 s after thallium | thallium flux rate (normalised fluorescence) at 10 µM | actives 46% (n = 3,700);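 active means thallium flux rate significantly above the same plate's solvent-only control wells, beyond their mean plus 3 SD; inconclusive means the two replicate wells gave conflicting results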
KCC2 retest ouab – KCC2 inhibitors and activators, ouabain retest, confirmation, HEK-KCC2 cells; shares compounds with KCC2 mod; HEK293-KCC2, thallium flux FluoZin2 fluorescence; bidirectional: low = inhibitor, high = activator; raw Tl+ flux slope (below DMSO = inhibition, above = activation) at 10 µM; actives 48% (n = 3,700); AID 1717, 2009;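 active means thallium flux slope beyond 3 SD from same-plate DMSO control mean in most replicates, usually higher, sometimes lower; inconclusive means repeat tests gave conflicting results; inactive means no significant difference from controls in most replicates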;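 further: slope of initial-normalized fluorescence between seconds 10 and 20 after thallium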
HEK counter2 – native HEK Tl+ uptake effects, second counter-screen – HEK cells, counterscreen 2, counter-screen for KCC2 modulator project, confirmation. shares compounds with KCC2 mod. HEK293 parental, thallium flux FluoZin-2 fluorescence slope. thallium flux slope at 10 µM. actives 33% (n = 3,700). AID 1718, 2009;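 active means thallium flux slope above the same plate's solvent-control mean plus 3 SD in both duplicate wells; inconclusive means duplicate wells that disagreed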;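 further: run without ouabain in cells lacking the KCC2 cotransporter; slope of fluorescence scaled to its starting value between 10 and 20 s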
* = called active by the depositor; ? = inconclusive; / = no result shown. Many of the other results were omitted from the sample, so hits are more common in it than they were.

SMILES | KCC2 mod | ABCB6 inh MLPCN | pCIP destab | V-ATPase pHluor | Dynein cargo inh | KCC2 secondary | KCC2 bumet counter | KCC2 sec2 | HEK293 Tl flux | KCC2 retest ouab | HEK counter2
CN(C(=O)COC(=O)c1ccc2c(c1)OCO2)C1CCCCC1 | / | 102.0 | / | -3.5 | / | / | / | / | / | / | /
Cn1c(SCC(=O)Nc2ccc(N3CCOCC3)cc2)nnc1-c1ccccc1 | -0.353 | 103.0 | -5.3 | 2.5 | 0.723 | / | / | / | / | / | /
CCCCNC(=O)[C@H](CSCc1ccccc1)N1Cc2ccccc2C1=O | -2.63* | 98.0 | -10.9 | -0.5 | -0.552 | ? | 0.00554 | 0.0316 | 0.00777 | 0.0171* | 0.0101
CC(C)C(c1nnnn1Cc1ccco1)N1CCN(c2nc3ccccc3s2)CC1 (stereo not given) | -0.559 | 93.0 | -1.1 | 2.7 | 3.02 | / | / | / | / | / | /
O=[N+]([O-])c1c(NCCO)cc(N2CCCCC2)c2nonc12 | -0.723 | 96.0 | -16.0 | -1.5 | -0.276 | / | / | / | / | / | /
COc1ccc(/C=C2\C(=O)NC(=S)N2C(=O)c2ccc(C)cc2)cc1 | 7.53* | 97.0 | -6.6 | -0.3 | 0.654 | 0.00621 | 0.0208* | 0.0387* | 0.0189* | 0.0283* | 0.0212*
CC(C)N(C(=O)CSc1nc2c([nH]1)c(=O)n(C)c(=O)n2C)c1ccccc1 | -3.68* | 102.0 | 10.4 | 4.3 | -0.271 | 0.01 | 0.00643 | 0.0303 | 0.00779 | 0.019 | 0.0103
CC(/C=C\C=C\c1ccccc1)=N\NC(=O)c1cncc(Br)c1 | 12.6* | 94.0 | 3.0 | 4.7 | -0.48 | ? | 0.0289* | 0.036 | 0.0377* | 0.0313* | 0.0173*
S=C(N/N=C/c1ccccc1Cl)Nc1cccc(Cl)c1Cl | 6.98* | 96.0 | -7.2 | -0.3 | -1.08 | 0.00699 | 0.045* | 0.0467* | 0.0312* | 0.0479* | 0.026*
CCN(C(=S)NC(=O)CCc1ccccc1)c1ccccc1 | 4.66* | 103.0 | -12.0 | -0.8 | 0.49 | ? | 0.0505* | 0.0339 | 0.0173* | 0.0417* | 0.0128*
O=C(Nc1ccccc1C(=O)N1CCCCC1)c1ccccc1C(F)(F)F | / | 92.0 | 9.8 | -4.8 | / | / | / | / | / | / | /
Cc1ccc(NC(=O)CN(C)C(=O)CCCN2C(=O)c3ccccc3C2=O)cc1 | -3.06* | 95.0 | 7.8 | -2.1 | -0.443 | 0.0106 | 0.00722 | 0.0369 | 0.00456 | 0.0212 | 0.0119
CC(C)(C)c1ccc(COc2ccsc2C(=O)O)cc1 | -2.79* | 96.0 | 4.5 | -1.9 | 1.43 | 0.0104 | 0.00717 | 0.0294 | 0.00754 | 0.0194 | ?
N#C/C(=C\c1ccc(O)c(O)c1)C(=O)NCCCc1ccccc1 | -1.1 | 106.0 | -13.9 | -3.4 | 0.309 | 0.0081 | 0.00481 | 0.03 | 0.00781 | ? | 0.0117
Cc1occc1-c1nnc(SCC(=O)c2ccc(F)cc2)n1Cc1ccco1 | -3.02* | 107.0 | -12.1 | -2.9 | -0.764 | 0.00575 | ? | 0.0229* | 0.00548* | 0.0113* | 0.00926
Cn1c(/N=C/c2ccc3c(c2)OCO3)nc2ccccc21 | -3.13* | 94.0 | 3.0 | 4.5 | -0.332 | 0.00749 | 0.00442 | ? | 0.00732 | 0.0171* | 0.0101
O=C(Nc1ccc(Br)cc1F)c1sccc1-n1cccc1 | -1.17 | 97.0 | 10.3 | -4.0 | -0.431 | 0.0078 | 0.00478 | 0.0328 | 0.00819 | 0.0197 | 0.0114
CCCN1C(=O)/C(=C/c2ccc3c(c2)OCO3)NC1=S | 44.9* | 104.0 | -8.2 | -0.1 | -0.678 | 0.0257* | 0.071* | 0.0353 | 0.092* | 0.0602* | 0.0219*
Nc1nc(NCCOCCO)nc(NCc2ccccc2)c1[N+](=O)[O-] | / | 98.0 | 11.5 | 0.1 | / | / | / | / | / | / | /
O=C(NNC(=S)Nc1ccc(Cl)c(Cl)c1)c1ccccn1 | 11.1* | 93.0 | 1.8 | -0.9 | 0.377 | 0.0131* | 0.0369* | 0.0307 | 0.0186* | 0.0512* | 0.0117*
O=C(Nc1nc(=O)n(C(=O)c2cccc(C(F)(F)F)c2)s1)c1ccccc1 | -4.3* | 102.0 | 2.5 | -1.3 | -0.556 | 0.00567 | 0.00443 | 0.0244* | 0.00691 | 0.0159* | 0.0093
O=C(Nc1ccccn1)c1cc(-c2ccc(Cl)s2)nc2ccccc12 | / | 97.0 | / | -0.8 | / | / | / | / | / | / | /
CCOc1cc(N2CCOCC2)c(OCC)cc1NS(=O)(=O)c1cc(NC(C)=O)ccc1OC | / | 86.0 | -17.6 | -0.8 | / | / | / | / | / | / | /
COc1ccccc1-c1cc(C(=O)Nc2sc3c(c2C#N)CCC(C)C3)c2ccccc2n1 (stereo not given) | 1.35 | 93.0 | -5.7 | 1.4 | 0.305 | / | / | / | / | / | /
O=C(NC(=S)NCC1CCCO1)c1ccc(Br)o1 (stereo not given) | 50.7* | 96.0 | 3.9 | 0.8 | 0.444 | 0.00813 | 0.0493* | 0.0447* | 0.0374* | 0.0435* | 0.032*
Cc1ccc(NC(=O)c2ccccc2NS(=O)(=O)c2ccc(Cl)s2)cc1 | -3.71* | 95.0 | -6.0 | -2.3 | -0.956 | 0.00711 | ? | 0.022* | 0.00717 | ? | 0.0101
Cc1cc(C(=O)CCl)c(C)n1-c1cccc([N+](=O)[O-])c1 | -0.0288 | 103.0 | -37.9 | -1.6 | -3.01 | / | / | / | / | / | /
CCn1cc(C2=NOC(C(=O)Nc3cc(C)nn3-c3ccccc3)C2)c(C)n1 (stereo not given) | 4.55* | 94.0 | -14.6 | -2.4 | -0.468 | 0.0109 | ? | 0.0339 | 0.00815 | 0.022 | 0.0112
C=CCn1c(-c2ccco2)n[nH]c1=S | / | 102.0 | 4.0 | -2.0 | 0.431 | 0.00912 | 0.00658 | 0.0357 | 0.00847 | 0.0192 | 0.0115
Cc1ccc(N(Cc2ccccc2)C(=O)CSC(C)C(=O)Nc2cc(C)on2)cc1 (stereo not given) | / | 93.0 | / | -0.6 | / | / | / | / | / | / | /
